PHOSPHO1 inh: PHOSPHO1 (human) inhibition. recombinant PHOSPHO1, absorbance phosphatase assay. Q8TCT1. inhibition, % at 13.3 µM. actives 1.1% (n = 290,000); in the data active = inhibition above about 60%
Lipid droplet: hepatic lipid droplet formation modulation; AML12 mouse hepatocytes, oleate lipid droplets, BODIPY imaging; inhibition, % at 6.5 µM; actives 0.4% (n = 240,000); AID 1656;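 active = lipid droplet intensity inhibited by at least 50%, with more than 500 cells counted; inconclusive = wells with under 300 cells, treated as cytotoxic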
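material = mouse AML12 hepatocyte cell line, fixed after treatment | also added = 100 µM oleic acid challenge | doses = compound at 6.5 µM only | schedule = overnight exposure | technique = Image-based BODIPY and DAPI two-channel analysis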
CHT allo act: allosteric activators of human choline transporter CHT; Q9GZV3; CHT-expressing cells, membrane potential dye, choline EC20; stronger effect = higher value; LV-AA mutant CHT in HEK293 cells; B-score at 10 µM; actives 0.49% (n = 310,000);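 active = initial fluorescence not abnormally high and integrated response B-score, plate-corrected, over 3 SD above library mean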
Target sequence (Q9GZV3 whole entry, looked up): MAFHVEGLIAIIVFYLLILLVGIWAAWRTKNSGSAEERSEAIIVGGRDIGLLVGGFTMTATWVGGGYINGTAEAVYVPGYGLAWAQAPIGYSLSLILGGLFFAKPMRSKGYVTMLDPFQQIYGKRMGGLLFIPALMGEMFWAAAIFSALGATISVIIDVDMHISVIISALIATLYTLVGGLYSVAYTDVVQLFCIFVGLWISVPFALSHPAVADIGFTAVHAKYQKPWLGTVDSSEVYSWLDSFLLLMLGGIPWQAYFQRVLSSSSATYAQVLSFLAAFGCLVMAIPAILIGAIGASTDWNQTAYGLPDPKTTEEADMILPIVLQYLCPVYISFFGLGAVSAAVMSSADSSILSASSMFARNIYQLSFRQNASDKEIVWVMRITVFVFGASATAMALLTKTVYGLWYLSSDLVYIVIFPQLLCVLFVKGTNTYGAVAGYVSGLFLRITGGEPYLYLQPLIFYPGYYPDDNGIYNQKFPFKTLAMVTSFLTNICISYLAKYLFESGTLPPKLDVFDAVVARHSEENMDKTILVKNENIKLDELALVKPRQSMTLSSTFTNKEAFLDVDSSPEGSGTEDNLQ
HSF1 inhib: HSF1 inhibition; NIH3T3-HGL HSE-luciferase, MG132-induced, luminescence 8 h; stronger effect = lower value; AID 2098; actives 0.77% (n = 300,000); activity change, negative = inhibition, % at 7.5 µM (by protocol);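 active = more than half of replicate wells show activity change below -50%, luminescence cut by over half; inconclusive = some wells, but at most half, below -50%; inactive = no replicate well below -50%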;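 note: luciferase reports HSF-1 transcriptional activity via heat shock element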
CHT block: inhibits the human high affinity choline transporter; actives 0.86% (n = 310,000); Q9GZV3; AID 488975; CHT-expressing cells, membrane potential dye, choline response; stronger effect = lower value; B-score at 10 µM;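 active = B-score over 3 SD under the library average, and starting fluorescence ratio not unusually high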;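 note: choline stimulus applied at its EC90 after an EC20 pre-addition; B-score computed on integrated fluorescence ratio after choline addition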
HSF1 activator: increases HSF-1 driven luciferase reporter signal; NIH3T3-HGL HSF-1 luciferase reporter, MG132, 8 h; 100% = twice DMSO control signal; activation, % at 9 µM; actives 1.7% (n = 300,000); AID 504408;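 active = mean replicate activation of at least 50% with a set share of replicates each reaching 50%; inconclusive = only one of those two conditions met; inactive = mean below 50% and too few replicates reaching it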
CHT activ conf: confirmation of human choline transporter (CHT) activators | AID 504833 | activation, % at 10 µM | actives 91% (n = 2,500) | CHT-expressing cells, membrane potential dye fluorescence (FDSS); % of choline EC20–EC90 response window; HEK293 expressing CHT LV-AA mutant; choline added at its EC20 | shares compounds with CHT allo act;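 active = primary screen active, with duplicate mean activation above negative control mean plus 3 SD, cut at about 11% in these data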
HEK293 MP dye: activity in parental HEK293 cells lacking CHT | ratio readout change at 10 µM, hits read low | AID 623908 | actives 62% (n = 2,500) | shares compounds with CHT allo act | membrane potential dye fluorescence (FDSS); measured after EC20 choline addition;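 active = duplicate-averaged ratio beyond 3 SD from buffer wells, up or down, though filed actives are nearly all decreases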
Hits are given with their value; . = inactive; ? = inconclusive; / = no result shown. An excerpt weighted towards active compounds, which were near 4.9% of everything screened.

SMILES	PHOSPHO1 inh	Lipid droplet	CHT allo act	HSF1 inhib	CHT block	HSF1 activator	CHT activ conf	HEK293 MP dye
Cc1cc(C)c(C#N)c(SCc2cn3ccccc3n2)n1	.	.	6.5	.	.	?	51	-46
CC(C)(C)c1ccc(C(=O)NCCCNC(=O)c2ccco2)cc1	.	.	.	.	.	.	/	/
CC(C)(C)Nc1c2ccccc2nc2ccccc12	.	.	.	.	.	.	36.9	-57.5
COc1ccc(-c2c(C#N)sc(C(N)=O)c2-c2ccc(OC)cc2)cc1	.	.	.	.	.	.	/	/
CCOCCCNC(=O)c1ccc(N2CCCC2)c(NS(=O)(=O)c2ccc(C)cc2)c1	.	.	.	.	.	.	/	/
c1ccc(C[n+]2csc3ccccc32)cc1	.	/	.	.	.	.	/	/
CC(=O)C1=C(C)NC(SCC(=O)c2ccc(Cl)cc2)=C(C#N)C1c1ccco1 (configuration not stated)	.	/	.	.	.	.	/	/
CCOc1cccc2cc(C(=O)NCc3ccc(C)cc3)c(=N)oc12	.	.	.	.	.	.	/	/
CN=Cc1c(NC)nc2c(C)cccn2c1=O	.	/	9.3	.	.	.	43	-27
CCCCOc1cccc(C(=O)Nc2ccccc2N2CCCC2)c1	.	.	.	.	.	.	/	/
Cc1cc2ccccc2n1CCNC(=O)C1CCCC1	.	/	.	.	.	.	.	.
Cc1cccn2c(Nc3ccccc3)c(-c3ccccn3)nc12	.	.	.	.	.	.	41	-25
Cc1cc(C)n(CCCNC(=O)C2CC(=O)N(Cc3ccccc3)C2)n1 (configuration not stated)	/	/	.	.	.	.	/	/
CCN(CC)CCn1c(=N)n(CC(O)COc2cccc(C)c2)c2ccccc21 (configuration not stated)	.	.	6.4	.	.	.	54	.
CCN1/C(=C/C=C/C=C/C=C/c2sc3ccccc3[n+]2CC)Sc2ccccc21	.	.	9.6	.	.	.	29	-35
COCCc1nnc(NC(=O)C23CC4CC(CC(C4)C2)C3)s1	.	.	.	.	.	.	/	/
COCCCn1c(SCc2ccc(OC)cc2)nc2cc(OC)c(OC)cc2c1=N	.	/	.	.	.	.	/	/
C=CCNC(=O)c1ccc(CSc2nc3ccccc3s2)cc1	.	.	.	.	.	.	/	/
COc1ccccc1CNc1nc2ccccc2n1CCN1CCCCC1	.	/	6.3	.	.	.	40	-22
CCc1ccc(Nc2n[n+](-c3ccccc3)c(-c3ccc(OCc4ccccc4)cc3)s2)cc1	.	.	17	.	.	.	.	.
COc1cc(C2c3c(oc4ccccc4c3=O)C(=O)N2Cc2ccco2)ccc1O (configuration not stated)	.	/	.	.	.	.	/	/
CC[n+]1c(/C=C/Nc2ccccc2)sc2ccccc21	98	/	.	.	.	.	46	-51
CCC(=O)Nc1cccc(-c2cn3ccccc3n2)c1	.	.	.	.	.	.	45.0	-41.5
N#Cc1nc(COc2ccccc2)oc1N1CCN(Cc2ccccc2)CC1	.	.	10	.	.	.	36	.
Cc1cccc(OCc2n(CC(=O)OC3CC(C)CCC3C(C)C)c3ccccc3[n+]2C)c1 (configuration not stated)	.	.	9.3	.	.	.	41	.
SMILES	PHOSPHO1 inh	Lipid droplet	CHT allo act	HSF1 inhib	CHT block	HSF1 activator	CHT activ conf	HEK293 MP dye
Cc1ccc(Nc2nc(-c3c(C)nc4ncccn34)cs2)cc1	.	/	6.75	.	.	.	28.8	.
N=c1c(S(=O)(=O)c2ccc(Br)cc2)cc2c(=O)n3ccccc3nc2n1Cc1ccco1	.	.	.	.	.	.	/	/
CC1(C)CN(c2cccc(Br)c2)C1=O	.	.	.	.	.	?	/	/
COc1ccccc1-n1nnnc1SCC(=O)NCC1CCCO1 (configuration not stated)	/	/	.	.	.	.	/	/
Clc1ccc(CN2C3=NCCN3c3ccccc32)cc1Cl	.	/	.	.	.	.	23.2	.
CCOC(=O)c1[nH]c(C)c(C(=O)Nc2ccccc2C)c1C	.	.	.	.	.	.	/	/
COC(=O)CSc1n[nH]c(=S)s1	.	.	.	.	.	.	/	/
Cn1c(=O)c(=O)n(C)c2cc(N3CCCC3)c(NS(=O)(=O)c3ccc(F)cc3)cc21	.	.	.	.	.	.	/	/
CN(C)C(/C=C/Nc1ccc([N+](=O)[O-])cc1)=C(C#N)C#N	.	.	7.1	.	.	.	30	-55
CC(=O)c1ccc2c(c1)N(CCCN1CCC(CCO)CC1)c1ccccc1S2	/	/	9.1	/	.	/	46	-49
NC1CCN(c2c(F)cc3c(=O)c(C(=O)O)cn(C4CC4)c3c2Cl)C1 (configuration not stated)	.	.	.	.	.	.	18	-48
COc1ccc(N2C(=S)N=C(Nc3cccc(C)c3)C23CCCCC3)cc1	.	.	.	.	.	.	/	/
CC(C)(C)C(=O)Nc1nnc(CSCc2ccccc2F)s1	.	.	.	.	.	.	/	/
Brc1cc2ccccc2[n+](Cc2ccccc2)c1	/	/	6.96	.	.	.	76.2	-67.4
c1ccc2c(c1)CCN(c1nc3cc4c(cc3s1)OCO4)C2	.	.	.	.	.	.	/	/
CCC[n+]1c2ccccc2cc2ccccc21	.	/	.	.	.	.	76	-71
O=[N+]([O-])c1cccnc1N/N=C/c1ccccc1O	.	.	.	.	.	.	/	/
c1ccc2c(SCc3cn4ccccc4n3)nncc2c1	.	.	7.7	.	.	.	39	-37
CN1CCN(C(=O)C2CCCN(S(=O)(=O)c3ccc(F)cc3)C2)CC1 (configuration not stated)	.	.	.	.	.	.	/	/
C/C(N)=C(/C#N)C(=O)CSc1nc2ccccc2c(=O)n1CCCO	.	.	.	.	.	.	/	/
Cc1ccc([C@@H]2[C@@H]3C(=O)N(C)C(=O)[C@@H]3[C@]3(Cc4ccccc4)C(=O)N(Cc4ccccc4)CC(=O)N23)o1	.	/	.	.	.	.	/	/
COc1ccc(CCN=C(N)Nc2nc(C)cc(C)n2)cc1	.	.	6.5	.	.	.	50	-41
CCCCn1c(N)c(N(CCOC)C(=O)c2ccc(COc3ccccc3)o2)c(=O)[nH]c1=O	/	/	6.7	.	.	.	16	.
c1ccc(CN2c3ccccc3-c3nc4ccccc4n3C2c2ccccn2)cc1 (configuration not stated)	.	/	6.4	.	.	.	52	.
CCOc1ccccc1-n1c(SCC(=O)Nc2nccs2)nnc1-c1ccoc1C	.	/	.	.	.	.	.	.
Cc1ccc(OCc2nc(C#N)c(N3CCN(Cc4ccccc4)CC3)o2)cc1	.	.	11	.	.	.	33	.

Assay outcomes from PubChem BioAssay.
